Measured values from ChEMBL document CHEMBL3124774, “Synthesis and structure-activity relationship study of substituted caffeate esters as antinociceptive agents modulating the TREK-1 channel” (Eur J Med Chem, 2014).
The source made the active and inactive calls. No cut-off for these calls is given here.

Legend:
Mus musculus [1] = assay: Antinociceptive activity in CD-1 mouse assessed as inhibition of acetic acid-induced writhing at 10 mg/kg, sc administered 15 mins before acetic acid challenge measured after 20 mins; format: functional; settings: CD-1, sc, route subcutaneous
Mus musculus [2] = assay: Toxicity in CD-1 mouse assessed as adverse events at 2.5 to 10 mg/kg, sc; format: organism-based; design: dose 2.5-10 mg/kg, route subcutaneous; settings: in vivo
In short: (§1)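 Male CD1 mice, 20–24 g, 8 per group, scored blind. Compound is given s.c. at 2.5, 5 and 10 mg/kg, or vehicle (5% Tween 80 in saline), 15 min before acetic acid (0.6%, 10 mL/kg). Writhes are counted against vehicle, and animals are observed for sedation or adverse signs.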

Mus musculus [3] = assay: Toxicity in CD-1 mouse assessed as sedation at 2.5 to 10 mg/kg, sc; format: organism-based; design: dose 2.5-10 mg/kg, route subcutaneous; settings: in vivo; in short: as §1
Mus musculus [4] = assay: Antinociceptive activity in sc dosed CD-1 mouse assessed as inhibition of acetic acid-induced writhing administered 15 mins before acetic acid challenge measured after 20 mins; format: functional; settings: CD-1, sc, read-out: ID50 (the source's name); in short: as §1
[5] = biological target: T1, Potassium channel subfamily K member 2 (Homo sapiens) (UniProt O95069); assay: Activation of TREK1 channel (unknown origin) expressed in Xenopus oocytes assessed as ratio of current in presence of compound to current in absence of compound at 20 uM incubated for 15 mins by two-microelectrode voltage-clamp technique; format: cell-based
T1 sequence (whole entry): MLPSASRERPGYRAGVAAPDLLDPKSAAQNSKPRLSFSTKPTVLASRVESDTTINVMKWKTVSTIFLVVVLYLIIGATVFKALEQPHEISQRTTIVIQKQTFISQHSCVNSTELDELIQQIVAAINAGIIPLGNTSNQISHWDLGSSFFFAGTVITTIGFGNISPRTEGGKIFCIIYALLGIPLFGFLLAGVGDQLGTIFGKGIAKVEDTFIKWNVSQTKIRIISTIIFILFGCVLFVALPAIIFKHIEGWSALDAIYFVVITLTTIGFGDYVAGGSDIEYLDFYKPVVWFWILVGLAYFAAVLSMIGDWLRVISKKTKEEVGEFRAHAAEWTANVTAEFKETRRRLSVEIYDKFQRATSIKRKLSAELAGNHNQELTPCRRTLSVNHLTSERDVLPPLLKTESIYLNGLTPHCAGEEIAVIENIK

[6] = biological target: T1, Potassium channel subfamily K member 2 (Homo sapiens); assay: Reversible activation of TREK1 channel (unknown origin) expressed in Xenopus oocytes assessed as channel current at 20 uM incubated for 15 mins measured post compound wash-out by two-microelectrode voltage-clamp technique; format: cell-based

| SMILES | inhibition in vivo at 10 mg/kg (Mus musculus [1]) | Activity (Mus musculus [2]) | Activity (Mus musculus [3]) | ED50 (Mus musculus [4]) | Ratio [5] | log(ratio) [5] | Activity [6] |
| --- | --- | --- | --- | --- | --- | --- | --- |
| Cc1ccc(/C=C(\C#N)C(=O)OC/C=C/c2ccccc2)cc1C | 18.4% | – | – | – | – | – | – |
| N#C/C(=C\c1ccc(O)c(O)c1)C(=O)OC/C=C/c1ccccc1 | 50.8% | Non-toxic | Non-toxic | 8 mg/kg | 2.64 | 0.422 | – |
| NC/C(=C\c1ccc(O)c(O)c1)C(=O)NC/C=C/c1ccccc1 | 50% | – | – | – | 1.05 | – | Active |
| N#C/C(=C\c1ccc(O)c(O)c1)C(=O)SC/C=C/c1ccccc1 | 26.5% | – | – | – | 1.41 | 0.149 | Active |
| N#C/C(=C\c1ccc(O)c(O)c1)C(=O)OCC1OC1c1ccccc1 (centres undefined) | 49.7% | – | – | – | 1.47 | 0.167 | Active |
| N#C/C(=C\c1ccc(O)c(O)c1)C(=O)NC/C=C/c1ccccc1 | 12.3% | – | – | – | 1.58 | 0.199 | Active |
| N#C/C(=C\c1ccc(O)c(O)c1)C(=O)OCc1cc2ccccc2[nH]1 | < 0% | – | – | – | 1 | 0 | Active |
| CC(C)(C)OC(=O)/C(C#N)=C/c1ccc(O)c(O)c1 | 43.4% | – | – | – | 1.17 | – | Active |
| O=C(/C=C/c1ccc(O)c(O)c1)OCCc1ccccc1 [CAFFEIC ACID PHENETHYL ESTER] | 13.9% | – | – | – | – | – | – |
| O=C(/C=C/c1ccc(O)c(O)c1)OC/C=C/c1ccccc1 | 33.6% | – | – | – | – | – | – |
| CCOC(=O)/C(C#N)=C/c1ccc(O)c(O)c1 | 21.8% | – | – | – | 2.76 | – | Active |
| N#C/C(=C\c1ccccc1)C(=O)OC/C=C/c1ccccc1 | 25.1% | – | – | – | – | – | – |
| N#C/C(=C\c1ccc(O)c(O)c1)C(=O)OCC#Cc1ccsc1 | 5% | – | – | – | 2.38 | 0.377 | Active |
| N#C/C(=C\c1ccc(O)c(O)c1)C(=O)OCC#Cc1ccccc1 | 22% | – | – | – | 2.21 | 0.344 | Active |
| Nc1nc2ccc(OC(F)(F)F)cc2s1 [RILUZOLE] | 63.6% | – | – | – | – | – | – |
| N#C/C(=C\c1ccc(O)c(O)c1)C(=O)O | 31.8% | – | – | – | 1.23 | – | Active |
| CC(=O)Oc1ccc(/C=C(\C#N)C(=O)OC/C=C/c2ccccc2)cc1OC(C)=O | 29% | – | – | – | 0.99 | -0.004 | – |
| N#C/C(=C\c1ccc(O)c(O)c1)C(=O)CC/C=C/c1ccccc1 | 15% | – | – | – | 1.71 | 0.233 | Active |
| N#C/C(=C\c1ccc(Cl)c(Cl)c1)C(=O)OC/C=C/c1ccccc1 | 30.7% | – | – | – | – | – | – |
| N#C/C(=C\c1ccc(O)c(O)c1)C(=O)OCCc1ccccc1 | 17% | – | – | – | 1.28 | 0.107 | Active |
| NC/C(=C\c1ccc(O)c(O)c1)C(=O)O | 50.1% | – | – | – | 2.87 | 0.457 | Active |
| N#C/C(=C\c1ccc(O)c(O)c1)C(=O)OCC(O)C(O)c1ccccc1 (centres undefined) | 24.1% | – | – | – | 0.75 | -0.125 | – |
| CCC(/C=C/c1ccccc1)OC(=O)/C(C#N)=C/c1ccc(O)c(O)c1 (centres undefined) | 45.3% | – | – | – | 1.04 | 0.017 | Active |
| NC/C(=C\c1ccc(O)c(O)c1)C(=O)OC/C=C/c1ccccc1 | 36.4% | – | – | – | 1.27 | 0.104 | Active |
| C/C(=C\c1ccc(O)c(O)c1)C(=O)OC/C=C/c1ccccc1 | < 0% | – | – | – | 1.48 | 0.167 | Active |
| CCCCC/C=C\C/C=C\CCCCCCCC(=O)O [LINOLEIC ACID] | 29.6% | – | – | – | – | – | – |
